# T1: methionine synthase reductase (MSR), human, I22/S175 background (Homo sapiens, UniProt Q9UBK8, A129T)
# T1 sequence (Q9UBK8 1-698 A129T): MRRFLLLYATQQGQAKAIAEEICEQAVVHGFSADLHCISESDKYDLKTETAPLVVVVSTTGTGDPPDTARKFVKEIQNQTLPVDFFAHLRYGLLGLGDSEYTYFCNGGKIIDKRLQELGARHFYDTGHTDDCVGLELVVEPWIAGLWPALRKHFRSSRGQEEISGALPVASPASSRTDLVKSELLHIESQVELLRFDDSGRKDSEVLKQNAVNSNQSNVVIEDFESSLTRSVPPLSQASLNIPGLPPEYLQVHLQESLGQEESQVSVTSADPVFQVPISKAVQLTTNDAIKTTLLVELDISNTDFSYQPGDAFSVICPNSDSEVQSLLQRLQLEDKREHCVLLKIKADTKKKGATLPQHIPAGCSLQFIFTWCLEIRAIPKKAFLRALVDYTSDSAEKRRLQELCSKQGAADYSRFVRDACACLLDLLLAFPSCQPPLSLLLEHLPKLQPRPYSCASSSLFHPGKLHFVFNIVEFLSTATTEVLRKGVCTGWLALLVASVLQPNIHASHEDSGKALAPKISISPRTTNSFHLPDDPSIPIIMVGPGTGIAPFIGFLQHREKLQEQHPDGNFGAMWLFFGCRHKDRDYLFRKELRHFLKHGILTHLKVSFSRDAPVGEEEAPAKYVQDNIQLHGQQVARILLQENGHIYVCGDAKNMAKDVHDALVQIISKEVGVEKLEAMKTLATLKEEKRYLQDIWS
# T2: methionine synthase reductase (MSR), human, I22/S175 background (Homo sapiens, UniProt Q9UBK8)
# T2 sequence (Q9UBK8 1-698): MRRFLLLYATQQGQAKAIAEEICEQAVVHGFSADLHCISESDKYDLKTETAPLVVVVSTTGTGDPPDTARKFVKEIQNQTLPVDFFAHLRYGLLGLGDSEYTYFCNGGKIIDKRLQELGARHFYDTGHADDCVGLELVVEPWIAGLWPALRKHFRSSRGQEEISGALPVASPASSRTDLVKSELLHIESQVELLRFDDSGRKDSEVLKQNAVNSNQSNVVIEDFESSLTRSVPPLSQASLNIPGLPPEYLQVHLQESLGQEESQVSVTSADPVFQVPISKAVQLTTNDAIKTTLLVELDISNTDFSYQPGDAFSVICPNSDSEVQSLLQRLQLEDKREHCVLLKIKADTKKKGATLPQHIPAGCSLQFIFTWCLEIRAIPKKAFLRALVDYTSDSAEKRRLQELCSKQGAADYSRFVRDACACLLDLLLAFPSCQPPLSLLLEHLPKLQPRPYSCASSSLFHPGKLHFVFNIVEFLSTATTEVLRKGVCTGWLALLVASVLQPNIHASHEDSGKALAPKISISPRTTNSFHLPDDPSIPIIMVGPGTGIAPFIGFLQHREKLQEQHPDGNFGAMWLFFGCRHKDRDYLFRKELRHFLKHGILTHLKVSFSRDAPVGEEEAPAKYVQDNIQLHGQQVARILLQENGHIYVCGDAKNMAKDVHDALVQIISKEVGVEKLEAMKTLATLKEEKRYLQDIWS
# B1: methionine synthase reductase (MSR), human, I22/S175 background (Homo sapiens; A129T) (protein)
# chain: MRRFLLLYATQQGQAKAIAEEICEQAVVHGFSADLHCISESDKYDLKTETAPLVVVVSTTGTGDPPDTARKFVKEIQNQTLPVDFFAHLRYGLLGLGDSEYTYFCNGGKIIDKRLQELGARHFYDTGHTDDCVGLELVVEPWIAGLWPALRKHFRSSRGQEEISGALPVASPASSRTDLVKSELLHIESQVELLRFDDSGRKDSEVLKQNAVNSNQSNVVIEDFESSLTRSVPPLSQASLNIPGLPPEYLQVHLQESLGQEESQVSVTSADPVFQVPISKAVQLTTNDAIKTTLLVELDISNTDFSYQPGDAFSVICPNSDSEVQSLLQRLQLEDKREHCVLLKIKADTKKKGATLPQHIPAGCSLQFIFTWCLEIRAIPKKAFLRALVDYTSDSAEKRRLQELCSKQGAADYSRFVRDACACLLDLLLAFPSCQPPLSLLLEHLPKLQPRPYSCASSSLFHPGKLHFVFNIVEFLSTATTEVLRKGVCTGWLALLVASVLQPNIHASHEDSGKALAPKISISPRTTNSFHLPDDPSIPIIMVGPGTGIAPFIGFLQHREKLQEQHPDGNFGAMWLFFGCRHKDRDYLFRKELRHFLKHGILTHLKVSFSRDAPVGEEEAPAKYVQDNIQLHGQQVARILLQENGHIYVCGDAKNMAKDVHDALVQIISKEVGVEKLEAMKTLATLKEEKRYLQDIWS
# Experiments:
# [1] = target: T1, methionine synthase reductase (MSR), human, I22/S175 background; assay: isothermal titration calorimetry; format: binding
# Outline: (§1)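 Recombinant wild-type or A129T MSR, 30-50 µM by Bradford and A454, was dialysed overnight against 50 mM Tris-HCl pH 7.5, filtered and degassed. NADP+ (500-850 µM) in the syringe was injected stepwise at 300 s intervals. Heats were corrected for dilution using post-saturation injections and fitted to a single-site model for KA and ΔH°. Runs were done in duplicate or triplicate.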
# [2] = target: T2, methionine synthase reductase (MSR), human, I22/S175 background; assay: isothermal titration calorimetry; format: binding
# Outline: as §1
# [3] = substrate: NC(=O)C1=CN([C@@H]2O[C@H](COP(=O)(O)OP(=O)(O)OC[C@H]3O[C@@H](n4cnc5c(N)ncnc54)[C@H](OP(=O)(O)O)[C@@H]3O)[C@@H](O)[C@H]2O)C=CC1; assay: purified protein; format: biochemical, Homo sapiens; settings: cytochrome c as acceptor, 50 mM Tris pH 7.5, 37°C
Molecule,Kd [1],Kd [2],Km [3]
NC(=O)c1ccc[n+]([C@@H]2O[C@H](COP(=O)(O)OP(=O)(O)OC[C@H]3O[C@@H](n4cnc5c(N)ncnc54)[C@H](OP(=O)(O)O)[C@@H]3O)[C@@H](O)[C@H]2O)c1 [NADP^+],32 ± 2.9 µM,54 ± 5.3 µM,–
B1,–,–,2.8 µM
